The test system of assay [1] is B. duncani. Briefly: microbe, parasite or virus in culture. To be noted: read-out: IC50 B. duncani. It counts as cell-based, Babesia duncani (WA1).
Assay [2] concerns human cell lines (HeLa, HepG2, HEK, and HCT116). Briefly: Drug cytotoxicity evaluation. It counts as cell-based. To be noted: 48 h, read-out: IC50 Human cell lines.
Assay [3] has as its system B. duncani. Nature of the assay: In vitro drug-drug interaction with atovaquone by isobologram analysis. The format is cell-based, Babesia duncani. The conditions noted are these: combination with atovaquone; for Mode of Interaction: isobologram analysis. A digest of the protocol:
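B. duncani WA1 grown in A+ human RBCs, DMEM/F12, 5% hematocrit. […] SYBR Green I lysis read-out (ex 497/em 520 nm). FIC50 = IC50 in combination/IC50 alone, summed; ΣFIC50 <0.8 synergy, 0.8–<1.4 additive, ≥1.4 antagonism. ≥2 independent experiments, triplicates.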

For assay [4], the system named is B. duncani. Briefly: In vivo efficacy in B. duncani lethal infection model in C3H/HeJ mice. Set-up: species or system mouse (C3H/HeJ). The conditions noted are these: for Survival after monotherapy: lethal B. duncani infection, 10 mg/kg oral daily DPI 3 to 7. A digest of the protocol: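 Female C3H/HeJ mice (6 weeks, 5 per group) were infected intravenously with 1×10³ B. duncani WA1-infected RBCs. Oral gavage was given daily on DPI 3–7 with 100 μl PEG 400 vehicle or test compound at 10 mg/kg. Parasitemia came from Giemsa-stained thin blood smears, with at least 3000 RBCs counted, followed to DPI 84. Survival by Kaplan-Meier.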

Assay [5] has as its system B. microti. Briefly: In vivo efficacy in B. microti chronic infection model in CB.17/SCID mice. On the set-up: species or system mouse (CB.17/SCID). To be noted: SCID mice, 10 mg/kg oral.
The mark [6] stands for this setting: B. duncani, 10 mg/kg oral DPI 3 to 7.

Like-named read-outs stand apart in the source and are kept apart here.

Broadly, the IC50 is the point on the concentration scale where inhibition reaches its midpoint.

Consider `O=C1C(O)=C([C@H]2CC[C@H](c3ccc(Cl)cc3)CC2)C(=O)c2ccccc21` [Atovaquone, reference compound], for which the concentration for half-maximal inhibition (IC50) in assay [1] (Babesia duncani, Erythrocyte, in Homo sapiens, 62 h) was determined as 72 ± 6 nM; in assay [2], 5000 nM.
Consider `COc1cc2[nH]c(C)c(-c3ccc(-c4ccc(OC(F)(F)F)cc4)cc3)c(=O)c2cc1Cl` [ELQ-596], for which the IC50 in assay [1] came to 32 ± 4.9 nM. In addition, the “Mode of Interaction” value in assay [3] is recorded as “additive (0.8 ≤ ΣFIC50 < 1.4 = additive)”.
Turning to `CCOC(=O)OCOc1c(-c2ccc(-c3ccc(OC(F)(F)F)cc3)cc2)c(C)nc2cc(OC)c(Cl)cc12` [ELQ-598], the IC50 in assay [1] amounted to 37 ± 2.2 nM. In addition, the “Parasites on Giemsa-stained thin-blood smears on monitoring until DPI 84” value in assay [4] (setting [6]) is recorded as “no parasites could be detected”. Also, the Survival after monotherapy result in assay [4] is listed as “survival of these mice for the duration of study”. In assay [3], the “Mode of Interaction” value is “additive (0.8 ≤ ΣFIC50 < 1.4 = additive)”.
In the case of `COc1cc2[nH]c(C)c(-c3ccc(-c4ccc(OC(F)(F)F)cc4)cc3)c(=O)c2cc1F` [ELQ-650], the half-maximal inhibitory concentration (IC50) in assay [1] was determined as 22 ± 4.9 nM. Besides, in assay [3], the “Mode of Interaction” value was “additive (0.8 ≤ ΣFIC50 < 1.4 = additive)”.
As to `CCOC(=O)OCOc1c(-c2ccc(-c3ccc(OC(F)(F)F)cc3)cc2)c(C)nc2cc(OC)c(F)cc12` [ELQ-672], the IC50 in assay [1] stood at 57 ± 18 nM. For the same compound, in assay [4] (setting [6]), the Day parasites emerged worked out at 16 DPI and the “Parasitemia at DPI 19” value is 8%. Also, the Survival after monotherapy result in assay [4] is recorded as “animals ultimately succumbing to infection”. Further, the Day parasites emerged in assay [5] (vehicle DPI 17) is reported as 21 DPI. For the same compound, the “Day peak parasitemia reached” value in assay [5] (vehicle DPI 21) was found to be 31 DPI. The “Mean FIC value (Σ FIC50)” value in assay [3] (B. duncani in human red blood cells, fixed ratio method) is on record as 0.5. The “Mode of Interaction” value in assay [3] is given as “synergistic”.

The values above are taken from publication PMC11127568 (ACS infectious diseases, 2024).
